Results published in ChEMBL document CHEMBL3596154, “Discovery of biaryl carboxylamides as potent RORγ inverse agonists” (Bioorg Med Chem Lett, 2015).

Key:
[1] = target: T1, Nuclear receptor ROR-gamma (Homo sapiens, UniProt P51449); experiment: Inverse agonist activity at Gal4 DNA binding domain-tagged human RORgammat expressed in HEK293T cells assessed as effect on receptor-mediated transcriptional activity by luciferase reporter gene assay; assay type: functional, cell-based, HEK-293T
T1 sequence (P51449 whole entry): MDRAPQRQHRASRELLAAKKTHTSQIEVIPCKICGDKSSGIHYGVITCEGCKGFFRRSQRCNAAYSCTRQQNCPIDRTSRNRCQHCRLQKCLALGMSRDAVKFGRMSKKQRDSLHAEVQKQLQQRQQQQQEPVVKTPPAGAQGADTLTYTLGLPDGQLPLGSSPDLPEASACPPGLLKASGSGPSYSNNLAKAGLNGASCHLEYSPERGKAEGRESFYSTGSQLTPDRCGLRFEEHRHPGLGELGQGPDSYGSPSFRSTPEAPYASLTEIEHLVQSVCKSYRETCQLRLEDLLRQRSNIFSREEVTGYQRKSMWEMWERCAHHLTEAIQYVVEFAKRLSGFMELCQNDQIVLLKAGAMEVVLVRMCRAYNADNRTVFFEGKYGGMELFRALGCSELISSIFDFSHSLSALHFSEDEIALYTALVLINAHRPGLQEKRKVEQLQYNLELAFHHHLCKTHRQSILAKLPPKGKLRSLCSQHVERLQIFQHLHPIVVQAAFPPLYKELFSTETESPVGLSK
Summary of the method: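 293T cells transfected with a Gal4:RORγ luciferase reporter. Cells seeded day 1 and transfected day 2; compound added in assay medium after transfection. Day 3: cells lysed and luminescence read by dual-flash. Dose-response EC50 is the mean of at least two runs.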

[2] = target: T1, Nuclear receptor ROR-gamma; experiment: Inverse agonist activity at human recombinant GST-tagged RORgammat ligand binding domain assessed as effect on receptor-biotin tagged TRAP220 co-activator peptide interaction using 10 nM GST-RORgamma LBD by FRET-based assay
Summary of the method: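 Recombinant human GST-RORγ LBD (10 nM) with 40 nM biotin-TRAP220 co-activator peptide, 50 nM SAAPC, 1.5 nM Eu-anti-GST IgG. Buffer: 20 mM Tris-HCl pH 7.0, 60 mM NaCl, 5 mM MgCl2, 1 mM DTT, 0.1% BSA, 1.0% DMSO. FRET read on plate reader. IC50 is the mean of at least two runs.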

[3] = Clearance in mouse hepatocytes relative to hepatic blood flow; assay type: ADME, cell-based, Liver, Hepatocyte; settings: read-out: CLH
[4] = Clearance in rat hepatocytes relative to hepatic blood flow; assay type: ADME, cell-based, Liver, Hepatocyte; settings: read-out: CLH
[5] = Clearance in human hepatocytes relative to hepatic blood flow; assay type: ADME, cell-based, Liver, Hepatocyte; settings: read-out: CLH

SMILES | EC50 [1] [nM] | IC50 [2] [nM] | also measured
NC(=O)c1ccc(Cl)c(-c2ccc3c(c2)CCCN3C(=O)c2c(F)cccc2Cl)c1 | 200 | 220 | –
NC(=O)c1cccc(-c2ccc3c(c2)CCCN3C(=O)c2c(F)cccc2Cl)c1 | – | 6200 | –
Cc1ccc(C(N)=O)cc1-c1ccc2c(c1)CCCN2C(=O)c1c(F)cccc1Cl | 450 | 300 | –
COc1ccc(C(N)=O)cc1-c1ccc2c(c1)CCCN2C(=O)c1c(F)cccc1Cl | – | 1000 | –
NC(=O)c1ccc(F)c(-c2ccc3c(c2)CCCN3C(=O)c2c(F)cccc2Cl)c1 | – | 10900 | –
NC(=O)c1cc(F)cc(-c2ccc3c(c2)CCCN3C(=O)c2c(F)cccc2Cl)c1 | – | 13000 | –
NC(=O)c1cc(-c2ccc3c(c2)CCCN3C(=O)c2c(F)cccc2Cl)ccc1F | – | 9300 | –
NC(=O)c1cc(-c2ccc3c(c2)CCCN3C(=O)c2c(F)cccc2Cl)c(F)cc1F | – | 7100 | –
NC(=O)c1cc(-c2ccc3c(c2)CCCN3C(=O)c2c(F)cccc2Cl)c(Cl)cc1F | 140 | 550 | –
CNC(=O)c1ccc(Cl)c(-c2ccc3c(c2)CCCN3C(=O)c2c(F)cccc2Cl)c1 | 200 | 100 | –
CN(C)C(=O)c1ccc(Cl)c(-c2ccc3c(c2)CCCN3C(=O)c2c(F)cccc2Cl)c1 | – | 2100 | –
CCNC(=O)c1ccc(Cl)c(-c2ccc3c(c2)CCCN3C(=O)c2c(F)cccc2Cl)c1 | 160 | 330 | –
O=C(NC1CCCC1)c1ccc(Cl)c(-c2ccc3c(c2)CCCN3C(=O)c2c(F)cccc2Cl)c1 | 330 | 370 | –
O=C(NCCO)c1ccc(Cl)c(-c2ccc3c(c2)CCCN3C(=O)c2c(F)cccc2Cl)c1 | 210 | 190 | –
O=C(NCC(O)CO)c1ccc(Cl)c(-c2ccc3c(c2)CCCN3C(=O)c2c(F)cccc2Cl)c1 (stereo not given) | – | 750 | –
COCCNC(=O)c1ccc(Cl)c(-c2ccc3c(c2)CCCN3C(=O)c2c(F)cccc2Cl)c1 | – | 1340 | –
O=C(NCCN1CCOCC1)c1ccc(Cl)c(-c2ccc3c(c2)CCCN3C(=O)c2c(F)cccc2Cl)c1 | – | 2120 | –
NC(=O)c1ccc(Cl)c(-c2ccc3c(c2)CCN3C(=O)c2c(F)cccc2Cl)c1 | – | 4800 | –
NC(=O)c1ccc(Cl)c(-c2ccc3c(c2)CCCCN3C(=O)c2c(F)cccc2Cl)c1 | 530 | 360 | –
CC1CCc2cc(-c3cc(C(N)=O)ccc3Cl)ccc2N1C(=O)c1c(F)cccc1Cl (stereo not given) | – | 10000 | –
CC1(C)Cc2cc(-c3cc(C(N)=O)ccc3Cl)ccc2N(C(=O)c2c(F)cccc2Cl)C1 | 450 | 640 | –
CC1(C)CCN(C(=O)c2c(F)cccc2Cl)c2ccc(-c3cc(C(N)=O)ccc3Cl)cc21 | 300 | 200 | –
NC(=O)c1ccc(Cl)c(-c2ccc3c(c2)C(F)(F)CCN3C(=O)c2c(F)cccc2Cl)c1 | – | 3600 | hepatic extraction ratio [3]: 0.83; hepatic extraction ratio [4]: 0.86; hepatic extraction ratio [5]: 0.74
NC(=O)c1ccc(Cl)c(-c2ccc3c(c2)OCCN3C(=O)c2c(F)cccc2Cl)c1 | – | 1900 | hepatic extraction ratio [3]: 0.82; hepatic extraction ratio [4]: 0.85; hepatic extraction ratio [5]: 0.76
